Our source for the inhibition and IC50 values is ChEMBL document CHEMBL4725404, “Design, synthesis and biological evaluation of 4-aryl-5-aminoalkyl-thiazole-2-amines derivatives as ROCK II inhibitors” (Bioorg Med Chem, 2020).

Assay [1] has as its target T1, Rho-associated protein kinase 2 (Homo sapiens, UniProt O75116). The assay is described as follows: Inhibition of ROCK2 (unknown origin) using C-terminus recombinant MBS (654-880 residues) as substrate at 10 uM incubated for 30 mins in presence of ATP by ELISA relative to control. In a few lines: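 ROCK II activity ELISA kit; compounds screened at 10 µM for percent inhibition. Kinase reaction incubated at 30 °C for 30 min, then washed. Horseradish peroxidase-conjugated anti-AF20 antibody added for 30 min at room temperature. TMB substrate developed and absorbance read at 450 nm. Inhibition rate derived from OD450.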
Target sequence in this assay (O75116 whole entry, looked up, the tested form may be a part): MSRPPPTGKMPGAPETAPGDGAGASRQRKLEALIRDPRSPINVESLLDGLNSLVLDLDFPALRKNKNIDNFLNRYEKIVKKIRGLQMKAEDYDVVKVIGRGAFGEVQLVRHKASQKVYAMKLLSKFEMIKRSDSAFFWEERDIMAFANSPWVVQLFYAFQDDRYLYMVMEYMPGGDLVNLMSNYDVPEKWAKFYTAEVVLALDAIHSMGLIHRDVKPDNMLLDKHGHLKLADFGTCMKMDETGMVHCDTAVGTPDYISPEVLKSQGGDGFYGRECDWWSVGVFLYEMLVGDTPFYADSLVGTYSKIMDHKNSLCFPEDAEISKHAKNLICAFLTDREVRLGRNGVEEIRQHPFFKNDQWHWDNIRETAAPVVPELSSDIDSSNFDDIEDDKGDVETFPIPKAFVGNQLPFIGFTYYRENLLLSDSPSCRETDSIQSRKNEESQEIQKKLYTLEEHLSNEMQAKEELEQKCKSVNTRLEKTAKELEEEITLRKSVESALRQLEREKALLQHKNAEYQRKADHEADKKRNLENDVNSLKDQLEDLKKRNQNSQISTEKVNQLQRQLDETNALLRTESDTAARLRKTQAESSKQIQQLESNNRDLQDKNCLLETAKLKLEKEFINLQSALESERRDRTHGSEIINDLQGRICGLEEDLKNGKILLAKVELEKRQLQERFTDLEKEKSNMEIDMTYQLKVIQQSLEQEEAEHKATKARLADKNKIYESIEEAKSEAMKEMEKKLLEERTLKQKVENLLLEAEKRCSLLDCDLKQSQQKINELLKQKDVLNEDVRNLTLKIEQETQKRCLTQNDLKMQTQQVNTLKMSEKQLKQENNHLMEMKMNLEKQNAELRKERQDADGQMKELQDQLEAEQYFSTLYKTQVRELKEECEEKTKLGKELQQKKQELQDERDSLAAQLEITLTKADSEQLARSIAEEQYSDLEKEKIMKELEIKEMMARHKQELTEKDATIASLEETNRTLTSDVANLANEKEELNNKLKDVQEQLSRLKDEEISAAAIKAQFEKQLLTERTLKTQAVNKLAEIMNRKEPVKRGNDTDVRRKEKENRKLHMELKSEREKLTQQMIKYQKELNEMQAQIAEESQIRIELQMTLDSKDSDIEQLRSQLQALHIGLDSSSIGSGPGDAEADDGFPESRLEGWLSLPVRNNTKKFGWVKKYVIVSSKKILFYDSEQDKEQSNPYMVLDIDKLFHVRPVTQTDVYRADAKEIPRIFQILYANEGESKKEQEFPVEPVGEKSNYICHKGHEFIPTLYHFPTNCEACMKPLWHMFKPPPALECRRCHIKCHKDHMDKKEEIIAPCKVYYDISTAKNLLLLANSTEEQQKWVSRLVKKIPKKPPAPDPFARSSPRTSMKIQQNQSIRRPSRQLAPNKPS

For assay [2], the target named is T1, Rho-associated protein kinase 2. The assay is described as follows: Inhibition of ROCK2 (unknown origin) using C-terminus recombinant MBS (654-880 residues) as substrate incubated for 30 mins in presence of ATP by ELISA. The gist of the method: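 Compounds with significant single-point inhibition were run in full concentration–response in the ROCK II ELISA kit. Kinase step at 30 °C for 30 min, then wash. Anti-AF20 HRP antibody applied for 30 min at room temperature, followed by TMB colour development read at OD 450 nm. IC50 calculated by nonlinear regression of inhibition rates.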
Target sequence in this assay (O75116 whole entry, the tested form may be a part): as the sequence (O75116 whole entry, looked up, the tested form may be a part) above

The structures appear in SMILES notation.

Regarding `O=C(Nc1nc(-c2ccncc2)c(CN2CCOCC2)s1)C1COc2ccccc2O1` (stereo not drawn), in assay [1], the inhibition was 87.4%.
Turning to `CN(C)CCc1sc(NC(=O)C2COc3ccccc3O2)nc1-c1ccncc1` (stereo not drawn), the inhibition in assay [1] was 78.5%. In assay [2], the IC50 is 90 nM.
In the case of `O=C(Nc1nc(-c2cccnc2)c(CN2CCOCC2)s1)C1COc2ccccc2O1` (stereo not drawn), in assay [1], the inhibition stood at 63.8%. Moreover, the IC50 in assay [2] came to 1730 nM.
`O=C(Nc1nc(-c2ccncc2)c(CN2CCOCC2)s1)c1ccncc1`: the inhibition in assay [1] turned out to be 58.1%.
As to `CN(C)Cc1sc(NC(=O)C2COc3ccccc3O2)nc1-c1cccnc1` (stereo not drawn), the inhibition in assay [1] was determined as 58.1%. Besides, in assay [2], the IC50 was 4960 nM.
For the compound `O=C(Nc1nc(-c2ccncc2)c(CN2CCOCC2)s1)c1cccnc1`, the inhibition in assay [1] stood at 52.2%.
With `O=C(Nc1nc(-c2cccnc2)c(CN2CCOCC2)s1)c1ccncc1`, in assay [1], the inhibition amounted to 51.1%.
On to `CN1CCN(Cc2sc(NC(=O)c3cccnc3)nc2-c2cccnc2)CC1`, for which the inhibition in assay [1] was 32.1%.
Still for that read-out and setting: the figure for `CC(C)N(C)Cc1sc(NC(=O)c2cccnc2)nc1-c1cccnc1` is 38.1%.
`CN(C)Cc1sc(NC(=O)c2cccnc2)nc1-c1cccnc1`: the inhibition in assay [1] stood at 33.9%.
Take `O=C(Nc1nc(-c2cccnc2)c(CN2CCCCC2)s1)c1cccnc1`: in assay [1], the inhibition stood at 28.5%.
In the case of `CN(C)Cc1sc(NC(=O)c2ccncc2)nc1-c1cccnc1`, in assay [1], the inhibition is 35.3%.
For `O=C(Nc1nc(-c2ccncc2)c(N2CCOCC2)s1)C1COc2ccccc2O1` (stereo not drawn), the inhibition in assay [1] is 76.3%. Moreover, in assay [2], the IC50 was found to be 130 nM.
As to `O=C(Nc1nc(-c2ccncc2)cs1)C1COc2ccccc2O1` (stereo not drawn), in assay [1], the inhibition is 91.3%.
In the case of `O=C(Nc1nc(-c2cccnc2)c(CN2CCOCC2)s1)c1cccnc1`, the inhibition in assay [1] worked out at 41.1%.
On to `CN1CCN(c2sc(NC(=O)c3ccncc3)nc2-c2ccncc2)CC1`, for which the inhibition in assay [1] came to 34.3%.
As to `CN(C)C(=O)Cc1sc(NC(=O)c2ccncc2)nc1-c1ccncc1`, the inhibition in assay [1] was found to be 38.1%.
For `O=C(Nc1nc(-c2cccnc2)c(CN2CCCC2)s1)C1COc2ccccc2O1` (stereo not drawn), the inhibition in assay [1] is 61.3%.
Still for that read-out and setting: the value for `O=C(Nc1nc(-c2ccncc2)c(CN2CCCC2)s1)c1ccncc1` was 47.6%; that for `CC(C)N(C)c1sc(NC(=O)c2ccncc2)nc1-c1ccncc1` was 32.1%.
The same measure, in the same setting: the value for `O=C(Nc1nc(-c2ccncc2)c(CN2CCCCC2)s1)c1ccncc1` was 48.2%.
With `CN(C)C(=O)Cc1sc(NC(=O)C2COc3ccccc3O2)nc1-c1ccncc1` (stereo not drawn), the inhibition in assay [1] amounted to 56.9%. For the same compound, the IC50 in assay [2] stood at 8830 nM.
On to `CN(C)CCc1sc(NC(=O)c2ccncc2)nc1-c1ccncc1`, for which, in assay [1], the inhibition came to 48.8%.
